# Assay results reported in ChEMBL document CHEMBL1148969, “Lanostanoid triterpenes from Laetiporus sulphureus and apoptosis induction on HL-60 human myeloid leukemia cells” (J Nat Prod, 2004).
# Calls of active or inactive are those of the source. The calls are words filed in the database; no cut-off is given here.
# Experiments:
# HL-60 [1] = assay: Cytotoxicity against human HL60 cells after 96 hrs by MTT assay; format: functional, cell-based; conditions: for IC50: HL-60, 96 h
# Outline: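 HL-60 promyelocytic leukemia cells; growth inhibition read by MTT; IC50 determined graphically for each experiment by curve fitting. Mean ± SEM of two independent experiments with three determinations each; ursolic acid as positive control.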
# HL-60 [2] = assay: Induction apoptosis in human HL60 cells assessed as condensation of chromatin at 10 uM after 8 hrs by fluorescence microscopy; format: functional, cell-based
# Outline: (§1)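 HL-60 cells cultured with or without 10 µM compound for 8 h, stained with Hoechst 33258; nuclei examined by fluorescence microscopy for chromatin condensation, shrinkage and apoptotic bodies.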
# HL-60 [3] = assay: Induction apoptosis in human HL60 cells assessed as appearance of apoptotic bodies at 10 uM after 8 hrs by fluorescence microscopy; format: functional, cell-based; outline: as §1
# HL-60 [4] = assay: Induction apoptosis in human HL60 cells assessed as […] DNA fragmentation at 30 uM after 16 hrs by electrophoresis; format: functional, cell-based
# Outline: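 Cells treated 16 h at 30 µM; total cellular DNA extracted, run on 2% agarose gel, ethidium bromide stained and internucleosomal ladder viewed under UV; etoposide 3 µM positive control.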
# HL-60 [5] = assay: Induction apoptosis in human HL60 cells assessed as cytochrome c release from mitochondria at 10 uM after 6 hrs by Western blot analysis; format: functional, cell-based
# Outline: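 Cells treated 6 h at 10 µM; cytosolic fraction isolated and immunoblotted with monoclonal anti-cytochrome c (band near 15 kDa); β-actin loading control.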
# HL-60 [6] = assay: Induction apoptosis in human HL60 cells assessed as caspase 3 activity after 6 hrs; format: functional, cell-based
# Outline: (§2)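 HL-60 cells given 10 µM for 6 h; lysates with equal protein incubated with colorimetric substrate DEVD-pNA, absorbance at 405 nm. Expressed as fold increase over untreated control; representative experiment in duplicate; etoposide 10 µM positive control.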
# HL-60 [7] = assay: Induction apoptosis in human HL60 cells assessed as appearance of apoptotic nuclei at 30 uM after 8 hrs by fluorescence microscopy; format: functional, cell-based
# Outline: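 Cells exposed to 30 µM for 8 h, then Hoechst 33258 (bisbenzimide) stained; apoptotic nuclei counted by fluorescence microscopy. Mean ± standard error of one experiment in triplicate, repeated once separately; etoposide as positive control.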
# HL-60 [8] = assay: Induction apoptosis in human HL60 cells assessed as caspase 3 activity at 10 uM after 6 hrs relative to control; format: functional; outline: as §2
# HL-60 [9] = assay: Induction apoptosis in human HL60 cells assessed as PARP1 cleavage at 10 uM after 6 hrs by SDS-PAGE; format: functional, cell-based
# Outline: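 After 6 h at 10 µM, equal protein from whole-cell lysates run on SDS-PAGE, blotted and probed with anti-PARP-1 monoclonal antibody detecting native 116 kDa and cleaved 85 kDa forms; etoposide positive control.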
SMILES,Activity (HL-60 [1]),IC50 (HL-60 [1]) [µM],Activity (HL-60 [2]),Activity (HL-60 [3]),Activity (HL-60 [4]),Activity (HL-60 [5]),Activity (HL-60 [6]),Activity (HL-60 [7]),fold change (FC) (HL-60 [8]),Activity (HL-60 [9])
C=C(CC[C@@H](C(=O)O)[C@H]1C[C@H](OC(C)=O)[C@@]2(C)C3=C(CC[C@]12C)[C@@]1(C)CCC(=O)C(C)(C)[C@@H]1CC3)C(C)C,Dose-dependent effect,25,Active,Active,Active,Active,Dose-dependent effect,,,
C=C(CC[C@@H](C(=O)O)[C@H]1CC[C@@]2(C)C3=C(CC[C@]12C)[C@@]1(C)CC[C@H](O)C(C)(C)[C@@H]1CC3)C(C)C [EBURICOIC ACID],Dose-dependent effect,25,Active,Active,Active,,Dose-dependent effect,,,
C=C(CC[C@@H](C(=O)O)[C@H]1CC[C@@]2(C)C3=C(CC[C@]12C)[C@@]1(C)CC[C@H](OC(C)=O)C(C)(C)[C@@H]1CC3)C(C)C [ACETYL EBURICOIC ACID],Dose-dependent effect,15,Active,Active,Active,Active,Dose-dependent effect,Active,7,Active
CC(C)=CCC[C@@H](C(=O)O)[C@H]1C[C@H](O)[C@@]2(C)C3=C(CC[C@]12C)[C@@]1(C)CC[C@H](O)C(C)(C)[C@@H]1CC3,Dose-dependent effect,12,,,,,,,,
C=C(CC[C@@H](C(=O)O)[C@H]1C[C@H](O)[C@@]2(C)C3=C(CC[C@]12C)[C@@]1(C)CC[C@H](O)C(C)(C)[C@@H]1CC3)C(C)C [SULFURENIC ACID],Dose-dependent effect,14,,,,,,,,
CC(=O)O[C@H]1CC[C@]2(C)C3=C(CC[C@H]2C1(C)C)[C@]1(C)CC[C@H]([C@@H](CCC=C(C)C)C(=O)O)[C@@]1(C)CC3 [ACETYL TRAMETENOLIC ACID],Dose-dependent effect,31,Active,Active,Active,,Dose-dependent effect,Active,,
C=C(CC[C@@H](C(=O)O)[C@H]1C[C@H](O)[C@@]2(C)C3=C(CC[C@]12C)[C@@]1(C)CCC(=O)C(C)(C)[C@@H]1CC3)C(C)C,Dose-dependent effect,407,,,,,,,,
C[C@H]1[C@H](C)CC[C@]2(C(=O)O)CC[C@]3(C)C(=CC[C@@H]4[C@@]5(C)CC[C@H](O)C(C)(C)[C@@H]5CC[C@]43C)[C@H]12 [URSOLIC ACID],Dose-dependent effect,21,,,,,,,,
